Screening data (PubChem BioAssay)
Sampled rows, rich in hits. Any-hit rate of the full collection: about 1.9%.
core dimer inh: HCV core protein dimerization inhibition | TR-FRET GST/Flag-core106 dimerization, 1536-well | inhibition, % at 5 µM | hit rate 0.33% among 300,000 | AID 1899;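 active means inhibition above the mean of all tested compounds plus 3 SD, set per screening campaign, cut at about 45% in these data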
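Assay system: Tagged HCV core106 pair (GST and Flag) | Buffer or medium: KF-containing HEPES buffer, pH 7.45, DTT, CHAPS, BSA | Also added: Eu donor and XL665 acceptor anti-tag antibodies | Dosing: One concentration, 5 µM, in 0.5% DMSO | Timing: 4 h at 22.5 °C | Technique: TR-FRET 671 and 617 nm emission | Repeats: Singlicate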
ZTA counter: ZTA (EBV) inhibition in EBNA-1 counter-screen | P03206 | ZTA-DNA binding, fluorescence polarization | inhibition, % at 11 µM | hit rate 0.15% among 320,000; in the data active means inhibition above about 33%
Target sequence (P03206 whole entry, looked up): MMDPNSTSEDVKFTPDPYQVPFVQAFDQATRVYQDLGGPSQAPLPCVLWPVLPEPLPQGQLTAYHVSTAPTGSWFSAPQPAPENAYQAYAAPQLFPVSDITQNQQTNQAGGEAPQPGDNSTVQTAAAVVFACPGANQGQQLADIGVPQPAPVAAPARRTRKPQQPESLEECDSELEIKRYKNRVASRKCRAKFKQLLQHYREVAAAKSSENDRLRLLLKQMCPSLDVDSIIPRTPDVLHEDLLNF
PP1 counter: PP1-alpha (human) inhibition in PP5 counter-screen. inhibition, % at 6.7 µM. purified PP1alpha, OMFP fluorescence. P62136. hit rate 0.9% among 320,000. AID 2235;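 active means inhibition above the mean inhibition of all tested compounds plus 3 SD, computed separately for each screening campaign, cut at about 15% in these data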
EBNA-1 inhibitor: blocks EBNA-1 binding to DNA | EBNA-1 DNA binding, fluorescence polarization | inhibition, % at 14.8 µM | hit rate 0.34% among 300,000 | AID 1950; in the data active means inhibition above about 28%
NS3 helicase inh: HCV NS3 helicase inhibition. NS3 helicase DNA unwinding, Cy5 molecular beacon fluorescence. inhibition, % at 10.9 µM. hit rate 0.56% among 290,000;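 active means inhibition above the mean of all tested compounds plus 3 SD, set per campaign, cut at about 35% in these data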;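 further: 0% = DMSO wells and 100% = thioflavine S control wells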
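Assay system: hepatitis C virus NS3 helicase domain fragment enzyme. Also added: annealed dual-labelled DNA beacon duplex, ATP-started. Timing: 1 h reaction at 25 °C, ATP-initiated. Technique: Cy5 fluorescence at 0 and 60 min, beacon hairpin quenching. Evaluation: % inhibition of unwinding. Replication: one well per compound.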
NS3 helicase cf: confirmation of Hepatitis C virus NS3 helicase inhibitors. AID 1943. hit rate 31% among 1,600. inhibition, % at 10.9 µM. NS3 helicase DNA unwinding, Cy5 molecular beacon fluorescence. shares compounds with NS3 helicase inh;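 active means inhibition above the mean of all tested compounds plus 3 SD, cutoff set per campaign, cut at about 36% in these data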
DNA FID counter: counter-screen for HCV NS3 helicase inhibitors: DNA intercalator displacement. inhibition, % at 7.9 µM. AID 1945. hit rate 4% among 1,600. DNA fluorescent intercalator displacement, fluorescence. shares compounds with NS3 helicase inh; in the data active means inhibition above about 37%;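 further: 0% = vehicle and 100% = reference compound; higher means more displacement of ethidium bromide from the DNA hairpin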
DNA FID DR: displaces fluorescent intercalator from DNA, HCV helicase counter-screen | fluorescent intercalator displacement from DNA, fluorescence | IC50, µM | 120 tested, under 10 active | AID 2172 | shares compounds with NS3 helicase inh
EBNA-1 confirm: EBNA-1 (EBV) inhibition, confirmation. shares compounds with EBNA-1 inhibitor. Recombinant EBNA-1 DBD, Cy5-DNA fluorescence polarization. inhibition, % at 14.8 µM. hit rate 35% among 830. AID 2292;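 active means mean inhibition across replicates above a set limit taken from the earlier primary screen, cut at about 28% in these data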;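 further: plate controls were EBNA-1 protein with DMSO for no effect and wells lacking EBNA-1 for full effect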
ZTA counter trip: blocks Epstein-Barr virus ZTA in triplicate, EBNA-1 counter-screen. AID 2328. 830 tested, under 10 active. shares compounds with EBNA-1 inhibitor. Zta-ZRE DNA binding, Cy5 fluorescence polarization. inhibition, % at 11.1 µM;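 active means mean inhibition over triplicates above a set limit taken from the primary EBNA-1 screen, cut at about 37% in these data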;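 further: purified full length Zta protein with Cy5 labeled ZRE DNA probe; 0% = Zta with DMSO and 100% = wells lacking Zta protein; inhibitors lower polarization by freeing the labeled DNA probe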
ZTA inh confirm: EBV ZTA DNA binding inhibition, confirmation | shares compounds with ZTA counter | Zta-ZRE DNA binding, fluorescence polarization | inhibition, % at 11.1 µM | hit rate 30% among 320 | AID 2361;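 active means mean inhibition across triplicate runs above the hit threshold derived for the original primary screen, cut at about 33% in these data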;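 further: 0% = Zta with DMSO and 100% = wells lacking Zta protein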
EBNA1 counter: counter-screen for ZTA inhibitors: EBNA-1 DNA binding inhibition; shares compounds with ZTA counter; inhibition, % at 14.8 µM; 320 tested, under 10 active; fluorescence polarization
PP1 confirm: human PP1 phosphatase inhibition, confirmation. shares compounds with PP1 counter. purified PP1alpha, OMFP substrate fluorescence. inhibition, % at 6.7 µM. hit rate 52% among 1,900. AID 2358;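 active means mean PP1 inhibition above a set limit taken from the earlier primary screen, cut at about 15% in these data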
PP5 inh counter: PP5 phosphatase inhibition, counter-screen for PP1 inhibitors | shares compounds with PP1 counter | purified PP5c, OMFP fluorescence | inhibition, % at 6.7 µM | hit rate 4% among 1,900 | AID 2360;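 active means mean PP5 inhibition over triplicate wells above about 9.5% taken from the earlier PP1 screen, limit read from the data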
Target sequence (P53041 whole entry, looked up): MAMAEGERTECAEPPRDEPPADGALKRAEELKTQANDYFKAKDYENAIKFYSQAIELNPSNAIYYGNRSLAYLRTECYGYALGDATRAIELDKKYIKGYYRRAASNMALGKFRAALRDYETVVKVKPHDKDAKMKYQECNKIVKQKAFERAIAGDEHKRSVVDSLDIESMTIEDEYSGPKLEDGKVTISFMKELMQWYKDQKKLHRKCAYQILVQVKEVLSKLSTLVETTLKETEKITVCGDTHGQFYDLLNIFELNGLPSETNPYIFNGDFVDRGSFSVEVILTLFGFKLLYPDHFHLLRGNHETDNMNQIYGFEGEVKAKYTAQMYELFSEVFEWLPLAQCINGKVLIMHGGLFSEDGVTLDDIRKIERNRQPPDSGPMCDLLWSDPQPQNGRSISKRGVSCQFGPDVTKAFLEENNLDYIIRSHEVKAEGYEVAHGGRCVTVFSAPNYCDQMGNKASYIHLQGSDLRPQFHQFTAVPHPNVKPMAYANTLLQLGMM
* hit, by the source's call; nt = no result given. Unless noted, how the calls were made is not given here.

SMILES | core dimer inh | ZTA counter | PP1 counter | EBNA-1 inhibitor | NS3 helicase inh | NS3 helicase cf | DNA FID counter | others
O=C1C(=Cc2ccc(Br)o2)C(=O)c2ccccc21 | 9 | 52* | 2 | 2 | 45* | 85* | 28 | ZTA inh confirm=51*;EBNA1 counter=13
O=C1/C(=C/C=C/c2ccco2)SC(=S)N1NS(=O)(=O)c1ccccc1 | 65* | 70* | 21* | 44* | 66* | 73* | 17 | PP1 confirm=13;PP5 inh counter=-5
O=C(O)c1cccc(-n2cccc2/C=C/[N+](=O)[O-])c1 | 0 | 56* | 5 | -4 | 41* | 41* | 13 | ZTA inh confirm=16;EBNA1 counter=-8
O=C(Nc1ccnn1C1CCN(C(=O)Cc2ccccc2F)CC1)C1CC1 | -1 | -6 | 1 | 2 | 1 | nt | nt
Cc1cc(C)cc(C(=O)NC(CC(N)=O)c2ccc(NC3CCCC3)c([N+](=O)[O-])c2)c1 (stereo not given) | 8 | 4 | 4 | -3 | -12 | nt | nt
CCCC[C@@H]1CNCCN1CC1(c2ccccc2)CC1 | -3 | -6 | -2 | 10 | nt | nt | nt
CC(C(=O)O)N1C(=O)/C(=C/C=C/c2ccco2)SC1=S (stereo not given) | 75* | 58* | 11 | 26 | 51* | 81* | 2 | ZTA inh confirm=73*;EBNA1 counter=9
CCN(CC)S(=O)(=O)c1cccc(C(=O)N/N=C/c2ccc(O)c(O)c2O)c1 | 3 | 3 | 20* | -8 | 45* | 76* | 16 | DNA FID DR=>79;PP1 confirm=33*;PP5 inh counter=-6
CCOc1ccc(Cn2c(=O)sc3ccccc32)cc1OC | -2 | 1 | -6 | 0 | -5 | nt | nt
CC1=NN(c2nc(-c3ccc(C#N)cc3)cs2)C(=O)C1 | 4 | 1 | 0 | 3 | -8 | nt | nt
Cc1cc(=O)oc(C)c1C(=O)OCC(=O)c1ccc(Br)cc1 | -1 | 31 | -1 | -4 | 9 | nt | nt
CO/C([O-])=N/c1c[n+](-c2ccc(Cl)cc2)no1 | 1 | 7 | -2 | 39* | 1 | nt | nt | EBNA-1 confirm=-6;ZTA counter trip=-6
Cn1c(CCN2CCN(c3ccccn3)CC2)nc2cc(NC(=O)COc3ccc([N+](=O)[O-])cc3)ccc21 | 7 | 38* | -4 | 2 | 38* | 9 | 10 | ZTA inh confirm=21;EBNA1 counter=-1
COc1cc(Cl)cc(/C=C/c2ccc3cccc(O)c3n2)c1OC | -1 | -1 | 3 | -12 | 16 | nt | nt
COc1ccc(-c2cn(Cc3ccc(C(=O)c4ccccc4)cc3)nn2)cc1 | 8 | -19 | 0 | 28* | -26 | nt | nt | EBNA-1 confirm=0;ZTA counter trip=15
Cc1ccc(C(c2cc(Cl)c3cccnc3c2O)N2CCN(C)CC2)cc1 (stereo not given) | -5 | -5 | 27* | -9 | 42* | 70* | 67* | PP1 confirm=11;PP5 inh counter=-3
CCCCCCN(C(=O)CCCCCN1C(=O)NC(c2ccc(Cl)cc2)C(C(=O)OCc2ccccc2)=C1C)C(C(=O)NCCCC)c1ccc(OCC(=O)OC)c(C(=O)OC)c1 (stereo not given) | nt | nt | nt | nt | -1 | nt | nt
Cc1cc(C)cc(NC(=O)CSc2nc(=O)n3cc(C)ccc3n2)c1 | -2 | -13 | -2 | 2 | nt | nt | nt
CCOC(=O)C1Nc2ccc(C(=O)O)cc2C2C=CCC12 (stereo not given) | 0 | 60* | 34* | 5 | 54* | 67* | -16 | ZTA inh confirm=23;EBNA1 counter=-13
O=C(O)CC(c1ccccc1)N1C(=O)c2cccc([N+](=O)[O-])c2C1=O (stereo not given) | 1 | -6 | -2 | -2 | 0 | nt | nt
COc1ccc(C2=NN(C(=O)CCCC(=O)O)C(c3cn(-c4ccccc4)nc3-c3ccccc3)C2)cc1 (stereo not given) | 25 | 18 | 29* | 10 | 46* | 43* | -16 | PP1 confirm=18*;PP5 inh counter=-5
Nc1c(O)ccc2c1C(=O)c1ccccc1C2=O | -155 | 40* | -2 | 9 | 43* | 11 | 27 | ZTA inh confirm=35*;EBNA1 counter=6
N#CC1=C(N)Oc2cc(N)ccc2C1c1ccsc1 (stereo not given) | -6 | -16 | -6 | 3 | 12 | nt | nt
CCCCN(C(=O)CCCc1nc2ccccc2c(=O)[nH]1)c1c(N)n(CCCC)c(=O)[nH]c1=O | -1 | -4 | -2 | 5 | -5 | nt | nt
CCCOc1ccc(/C(O)=C2/C(=O)C(=O)N(c3ccccn3)C2c2ccc(OC)cc2)cc1C (stereo not given) | 22 | -7 | 31* | 19 | 69* | 91* | -44 | DNA FID DR=>79;PP1 confirm=23*;PP5 inh counter=-3
SMILES | core dimer inh | ZTA counter | PP1 counter | EBNA-1 inhibitor | NS3 helicase inh | NS3 helicase cf | DNA FID counter | others
CN(C)CC(CCC(CN(C)C)C(=O)c1ccccc1)C(=O)c1ccccc1 (stereo not given) | nt | nt | nt | nt | -37 | nt | nt
CC1CCN(C(=O)c2[nH]cnc2C(=O)N2CCN(c3ccccc3)CC2)CC1 | nt | 13 | -4 | nt | nt | nt | nt
COc1ccc(N2CCN(C(=O)C(Cc3ccccc3)n3cccc3)CC2)cc1 (stereo not given) | 4 | -10 | 0 | -5 | 11 | nt | nt
CN1CCc2c(sc3c2C(=O)NC(c2ccccn2)N3)C1 (stereo not given) | 0 | 40* | -2 | 17 | 8 | nt | nt | ZTA inh confirm=9;EBNA1 counter=3
N#C/C(=C/c1ccc(-c2cc(C(=O)O)cc(C(=O)O)c2)o1)c1nc2ccccc2s1 | -4 | 61* | 10 | -5 | 36* | 82* | -15 | ZTA inh confirm=25;EBNA1 counter=-1
Cc1cc(C(=O)O)ccc1-n1c(C)ccc1C | -9 | 55* | 27* | 23 | 78* | 90* | -26 | ZTA inh confirm=57*;EBNA1 counter=9
Cc1ccc(C)c2sc(NC(=O)c3nc4ccccc4s3)nc12 | -9 | 14 | -5 | 2 | -7 | nt | nt
O=C(NC(Cc1ccccc1)C(=O)O)/C(=C\c1ccc(F)cc1)NC(=O)c1ccccc1 (stereo not given) | 3 | -2 | -2 | -4 | 13 | nt | nt
